Measured values reported in publication PMC8530978 (Bioorganic chemistry, 2021).

What was measured:
[1] = system: mitotic spindle of HeLaM cells; assay type: cell-based; settings: compound 10 μM + MG132 + ZM447439 (DMSO+MG132+ZM447439 3%)
[2] = system: histone H3 acetylation and tubulin acetylation in HCT116 cells; experiment: Western blot of histone H3 and tubulin acetylation in HCT116 cells; assay type: cell-based, human; settings: HCT116, 24 h, IPEs up to highest concentration 25 μM
Summary of the method: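 HCT116 cells (2 × 10^6 per T-25 flask) adhered overnight, then given test compound at 1, 10 or 25 μM, or DMSO, for 24 h. Lysed in RIPA; protein measured by BCA. Acetyl-histone H3 and acetyl-tubulin immunoblotted, detected with fluorescent secondary antibodies on an Odyssey scanner.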

HeLaM cells = experiment: Flow cytometry cell cycle analysis; assay type: cell-based; settings: for cells in G2/M: 48 hours, subG1 excluded (DMSO 10%); for subG1 population: 72 hr post treatment (DMSO 14%)
Summary of the method: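 5 × 10^5 HeLaM cells plated, treated next day with test compound or DMSO for 24, 48 or 72 h. All cells (floating and attached) collected and fixed in 70% ethanol (final). […] 10 μg/ml, 30 min, 37 °C, then propidium iodide in PBS + 2% FBS. SubG1 gated; subG1 excluded before modeling live-cell cycle distribution.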

HDAC3 = HDAC3 (Homo sapiens, UniProt O15379); experiment: HDAC-Glo inhibitor testing with recombinant HDAC3; assay type: biochemical
HDAC3, sequence (O15379 whole entry): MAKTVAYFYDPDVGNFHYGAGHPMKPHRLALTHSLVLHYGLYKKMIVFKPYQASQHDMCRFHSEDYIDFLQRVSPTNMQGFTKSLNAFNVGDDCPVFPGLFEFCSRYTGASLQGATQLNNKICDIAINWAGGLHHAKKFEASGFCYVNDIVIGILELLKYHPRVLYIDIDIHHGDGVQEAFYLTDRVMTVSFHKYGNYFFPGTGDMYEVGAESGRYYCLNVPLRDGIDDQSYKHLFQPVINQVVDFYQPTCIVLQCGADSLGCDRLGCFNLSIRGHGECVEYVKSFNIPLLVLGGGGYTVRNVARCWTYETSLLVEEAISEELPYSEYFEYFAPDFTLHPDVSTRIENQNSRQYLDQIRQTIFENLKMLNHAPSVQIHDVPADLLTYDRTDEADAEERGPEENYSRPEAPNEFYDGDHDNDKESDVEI
HDAC3, sequence (Q9Y618 395-489 partner limits assumed): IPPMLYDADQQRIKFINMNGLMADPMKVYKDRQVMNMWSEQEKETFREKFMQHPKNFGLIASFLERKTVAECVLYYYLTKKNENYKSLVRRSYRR

HDAC6 = biological target: T1, HDAC6 (Homo sapiens, UniProt Q9UBN7); experiment: HDAC-Glo inhibitor testing with recombinant HDAC6; assay type: biochemical
T1 sequence (Q9UBN7 1-1215): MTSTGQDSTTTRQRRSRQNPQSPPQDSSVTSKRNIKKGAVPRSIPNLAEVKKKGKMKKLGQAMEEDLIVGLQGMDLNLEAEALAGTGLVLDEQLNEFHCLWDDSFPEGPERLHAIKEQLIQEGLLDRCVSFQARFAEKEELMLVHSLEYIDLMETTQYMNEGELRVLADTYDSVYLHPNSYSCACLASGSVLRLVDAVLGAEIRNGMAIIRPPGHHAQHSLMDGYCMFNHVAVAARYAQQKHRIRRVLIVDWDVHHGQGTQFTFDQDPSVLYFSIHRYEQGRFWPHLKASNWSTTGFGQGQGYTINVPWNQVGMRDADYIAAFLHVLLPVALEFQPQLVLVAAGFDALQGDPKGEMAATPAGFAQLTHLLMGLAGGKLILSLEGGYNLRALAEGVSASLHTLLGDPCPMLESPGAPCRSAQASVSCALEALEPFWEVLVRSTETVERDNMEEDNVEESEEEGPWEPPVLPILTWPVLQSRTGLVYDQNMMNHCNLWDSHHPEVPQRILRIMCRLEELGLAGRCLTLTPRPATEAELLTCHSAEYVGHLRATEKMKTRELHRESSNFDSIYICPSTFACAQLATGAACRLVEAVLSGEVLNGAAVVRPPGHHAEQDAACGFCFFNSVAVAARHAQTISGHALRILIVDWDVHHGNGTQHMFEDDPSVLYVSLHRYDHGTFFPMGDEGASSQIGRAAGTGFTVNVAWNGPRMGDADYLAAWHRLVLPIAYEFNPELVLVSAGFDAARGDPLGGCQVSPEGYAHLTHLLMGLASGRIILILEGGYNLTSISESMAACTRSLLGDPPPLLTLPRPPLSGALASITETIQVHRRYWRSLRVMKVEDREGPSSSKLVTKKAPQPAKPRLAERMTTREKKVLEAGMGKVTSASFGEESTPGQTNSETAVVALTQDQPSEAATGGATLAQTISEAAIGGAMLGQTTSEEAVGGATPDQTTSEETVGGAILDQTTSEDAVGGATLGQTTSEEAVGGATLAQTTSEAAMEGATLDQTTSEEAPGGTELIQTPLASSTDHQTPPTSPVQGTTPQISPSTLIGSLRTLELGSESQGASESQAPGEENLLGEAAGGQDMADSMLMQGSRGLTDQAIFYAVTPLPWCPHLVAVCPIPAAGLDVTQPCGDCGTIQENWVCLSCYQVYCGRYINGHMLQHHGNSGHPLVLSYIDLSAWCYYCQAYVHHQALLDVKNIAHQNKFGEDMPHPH

HDAC1 = HDAC1 (Homo sapiens, UniProt Q13547); experiment: HDAC-Glo inhibitor testing with recombinant HDAC1; assay type: biochemical
HDAC1, sequence (Q13547 whole entry): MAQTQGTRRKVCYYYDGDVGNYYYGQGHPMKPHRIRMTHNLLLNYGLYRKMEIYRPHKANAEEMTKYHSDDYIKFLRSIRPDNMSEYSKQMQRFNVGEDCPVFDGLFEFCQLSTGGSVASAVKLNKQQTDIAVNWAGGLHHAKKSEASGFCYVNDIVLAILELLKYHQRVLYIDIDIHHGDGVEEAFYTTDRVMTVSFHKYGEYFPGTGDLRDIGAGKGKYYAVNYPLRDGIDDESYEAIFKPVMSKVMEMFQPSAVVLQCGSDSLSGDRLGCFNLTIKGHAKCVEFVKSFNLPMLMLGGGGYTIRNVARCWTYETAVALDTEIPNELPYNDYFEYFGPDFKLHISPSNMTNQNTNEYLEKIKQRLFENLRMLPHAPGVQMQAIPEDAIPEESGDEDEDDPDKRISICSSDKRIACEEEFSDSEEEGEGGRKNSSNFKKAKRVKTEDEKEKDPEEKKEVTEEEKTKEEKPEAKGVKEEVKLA

[3] = system: NCI sixty human tumor cell line panel; experiment: NCI sixty human tumor cell line panel, single dose 10 μM; assay type: cell-based; settings: Homo sapiens; for activity at 10 µM: read-out: Mean % growth at 10 μM
HDAC2 = HDAC2 (Homo sapiens, UniProt Q92769); experiment: HDAC-Glo inhibitor testing with recombinant HDAC2; assay type: biochemical
HDAC2, sequence (Q92769 whole entry): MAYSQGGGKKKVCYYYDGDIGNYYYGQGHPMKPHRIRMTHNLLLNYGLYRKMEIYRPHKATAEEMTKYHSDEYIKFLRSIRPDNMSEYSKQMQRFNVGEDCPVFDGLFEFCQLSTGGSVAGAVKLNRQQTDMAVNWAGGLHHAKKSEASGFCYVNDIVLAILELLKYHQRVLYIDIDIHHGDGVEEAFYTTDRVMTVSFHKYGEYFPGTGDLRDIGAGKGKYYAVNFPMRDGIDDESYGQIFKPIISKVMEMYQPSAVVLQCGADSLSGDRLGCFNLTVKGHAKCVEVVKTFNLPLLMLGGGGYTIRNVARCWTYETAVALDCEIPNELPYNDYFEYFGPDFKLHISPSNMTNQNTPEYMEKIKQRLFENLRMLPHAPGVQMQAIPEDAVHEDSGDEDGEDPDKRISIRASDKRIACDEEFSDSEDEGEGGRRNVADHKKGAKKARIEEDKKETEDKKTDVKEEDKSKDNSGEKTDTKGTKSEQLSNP

HDAC8 = biological target: T2, HDAC8 (Homo sapiens, UniProt Q9BY41); experiment: HDAC-Glo inhibitor testing with recombinant HDAC8; assay type: biochemical; settings: for remaining activity at 100 µM: read-out: HDAC8 activity remaining
T2 sequence (Q9BY41 1-377): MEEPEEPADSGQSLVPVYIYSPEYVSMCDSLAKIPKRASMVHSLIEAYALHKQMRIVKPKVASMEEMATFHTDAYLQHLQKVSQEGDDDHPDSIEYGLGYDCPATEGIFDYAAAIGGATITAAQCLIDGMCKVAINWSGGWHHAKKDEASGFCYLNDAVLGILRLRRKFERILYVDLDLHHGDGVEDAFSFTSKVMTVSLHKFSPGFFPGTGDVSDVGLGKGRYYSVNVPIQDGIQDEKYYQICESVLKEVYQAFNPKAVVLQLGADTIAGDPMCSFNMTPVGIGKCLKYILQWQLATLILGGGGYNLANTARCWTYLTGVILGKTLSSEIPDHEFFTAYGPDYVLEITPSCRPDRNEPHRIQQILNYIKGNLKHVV

HCT 116 cells = experiment: MTS reduction assay, antiproliferative activity on HCT 116; assay type: cell-based; settings: Homo sapiens, HCT-116, 96 h
Summary of the method: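 HCT116 cells grown in McCoy's 5A with 10% FBS (37 °C, 5% CO2), seeded at 3 × 10^3/well in triplicate and left to adhere overnight. Exposed to test compound at 0.01–100 μM, or DMSO, for 96 h. MTS reagent added for 2 h at 37 °C; absorbance read at 490 nm. Curves of log(concentration) vs response fitted with a variable Hill slope.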

[4] = biological target: tubulin heterodimers, purified from porcine brain (Sus scrofa, UniProt P02554); experiment: Turbidity-based tubulin polymerization assay; assay type: biochemical; settings: 10 μM compound, 37 °C, exponential phase (DMSO 10 mOD/min)
tubulin heterodimers, purified from porcine brain, sequence (P02554 whole entry): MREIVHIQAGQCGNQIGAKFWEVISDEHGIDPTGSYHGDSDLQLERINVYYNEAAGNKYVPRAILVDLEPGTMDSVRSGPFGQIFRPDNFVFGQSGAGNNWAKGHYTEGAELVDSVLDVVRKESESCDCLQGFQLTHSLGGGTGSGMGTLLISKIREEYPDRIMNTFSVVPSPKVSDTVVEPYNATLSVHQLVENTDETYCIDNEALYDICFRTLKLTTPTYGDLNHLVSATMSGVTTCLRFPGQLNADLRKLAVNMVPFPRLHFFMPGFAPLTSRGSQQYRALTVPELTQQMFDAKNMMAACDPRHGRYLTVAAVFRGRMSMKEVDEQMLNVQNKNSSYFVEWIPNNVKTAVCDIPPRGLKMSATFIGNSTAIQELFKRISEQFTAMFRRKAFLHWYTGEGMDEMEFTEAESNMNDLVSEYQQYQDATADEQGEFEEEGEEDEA
tubulin heterodimers, purified from porcine brain, sequence (P02550 whole entry partner): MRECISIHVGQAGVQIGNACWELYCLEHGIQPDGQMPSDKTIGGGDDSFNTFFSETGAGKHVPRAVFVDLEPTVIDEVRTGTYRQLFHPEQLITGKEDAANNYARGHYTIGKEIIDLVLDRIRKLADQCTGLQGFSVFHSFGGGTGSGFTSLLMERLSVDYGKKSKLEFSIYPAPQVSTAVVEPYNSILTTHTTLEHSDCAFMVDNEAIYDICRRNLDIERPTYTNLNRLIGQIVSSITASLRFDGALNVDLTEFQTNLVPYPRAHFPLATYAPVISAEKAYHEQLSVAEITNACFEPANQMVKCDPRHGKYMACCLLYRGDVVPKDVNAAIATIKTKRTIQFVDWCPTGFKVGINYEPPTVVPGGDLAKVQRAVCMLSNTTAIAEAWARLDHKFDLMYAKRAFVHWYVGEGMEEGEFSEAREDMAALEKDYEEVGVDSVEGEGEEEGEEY

NCI 60 cancer cell lines = experiment: NCI dose response assay; assay type: cell-based, human
[5] = system: acetylation of SMC3 in HeLaM cells; experiment: Western blot of SMC3 acetylation in HeLaM cells; assay type: cell-based; settings: overnight treatment
Summary of the method: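 Acetylated SMC3 detected by immunoblot with an anti-acetyl-SMC3 antibody, HRP-conjugated secondary antibody and enhanced chemiluminescence, imaged on film.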

[6] = system: purified HDAC isoforms (HDAC1, 2, 3, 8 and HDAC6); experiment: Single concentration; assay type: biochemical; settings: 100 μM, HDAC1, 2, 3, 8 and 6
Summary of the method: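 Recombinant HDAC1, 2, 3, 6 or 8 (1 μL of enzyme stock at 3, 1, 30, 35 or 70 ng/μL respectively) in HDAC-Glo buffer, incubated 3 h at room temperature with test compound in DMSO. HDAC-Glo reagent then added; luminescence read every 3 min for 30 min. Peak signal corrected against a no-enzyme background and divided by the no-inhibitor signal to give % activity remaining.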

| IC50 (HDAC3) [µM] | IC50 (HDAC6) [µM] | IC50 (HDAC1) [µM] | IC50 (HDAC2) [µM] | IC50 (HDAC8) [µM] | GI50 (HCT 116 cells) [µM] | SMILES | global histone H3 acetylation and tubulin acetylation [2] | activity at 10 µM [3] [%] | further results |
| --- | --- | --- | --- | --- | --- | --- | --- | --- | --- |
|  |  |  |  |  | 6.85 | Cc1ccc(NC(=O)Cc2ccc(/C=C/C(=O)c3ncc[nH]3)cc2)cc1 [IPE-3, (E)-2-(4-(3-(1H-Imidazol-2-yl)-3-oxoprop-1-en-1-yl)phenyl)-N-(p-tolyl)acetamide] |  | 41.3 |  |
| > 200 | > 200 | > 200 | > 200 | 3 ± 0.2 |  | Cn1ccnc1C(=O)/C=C/c1ccc(CC(=O)Nc2ccc(S(F)(F)(F)(F)F)cc2)cc1 [IPE-22, (E)-2-(4-(3-(1-Methyl-1H-imidazol-2-yl)-3-oxoprop-1-en-1-yl)phenyl)-N-(4-(pentafluoro-λ^6-sulfanyl)phenyl)acetamide] |  | -18.8 | spindle collapse [1]: phenotype was reproduced; GI50, all leukemia cell lines (NCI 60 cancer cell lines): upper nanomolar; inhibition at 10 µM ([3]; read-out: growth inhibition at 10 μM): 100%; fold selectivity for HDAC8 compared to the other isoforms (HDAC8; from IC50 values, other isoforms >200 μM): ≥ 67 fold; remaining activity at 100 µM (HDAC8): 20 to 60% |
|  |  |  |  |  | 5.91 | Cn1ccnc1C(=O)/C=C/c1ccc(CC(=O)Nc2ccccc2)cc1 [IPE-16, (E)-2-(4-(3-(1-Methyl-1H-imidazol-2-yl)-3-oxoprop-1-en-1-yl)phenyl)-N-phenylacetamide] | no increase in global histone acetylation or tubulin acetylation | 15.9 | spindle collapse [1]: phenotype was reproduced |
|  |  |  |  |  | 6.56 | Cn1ccnc1C(=O)/C=C/c1ccc(CC(=O)Nc2ccc(F)cc2)cc1 [IPE-19, (E)-N-(4-Fluorophenyl)-2-(4-(3-(1-methyl-1H-imidazol-2-yl)-3-oxoprop-1-en-1-yl)phenyl)acetamide] | no increase in global histone acetylation or tubulin acetylation | 33.1 |  |
|  | > 100 | > 100 | > 100 |  | 5.14 | O=C(Cc1ccc(/C=C/C(=O)c2ncc[nH]2)cc1)Nc1ccc(Cl)cc1 [IPE-8, (E)-2-(-4(3-(1H-imidazol-2-yl)-3-oxoprop-1-en-1-yl)phenyl)-N-(4-chlorophenyl)acetamide] |  | 21.1 | SMC3 acetylation [5]: no effect on SMC3 acetylation; activity remaining, each HDAC isoform [6]: 20–80%; cells in G2/M (HeLaM cells): 33%; subG1 population (HeLaM cells): 59% |
| > 100 | > 100 | > 100 | > 100 | > 100 |  | Cn1ccnc1C(=O)/C=C/c1ccc(CC(=O)Nc2ccc(Br)cc2)cc1 [IPE-18, (E)-N-(4-Bromophenyl)-2-(4-(3-(1-methyl-1H-imidazol-2-yl)-3-oxoprop-1-en-1-yl)phenyl)acetamide] |  | 19.9 |  |

The remaining lines, values behind:

| SMILES | IC50 (HDAC3) [µM] | IC50 (HDAC6) [µM] | IC50 (HDAC1) [µM] | IC50 (HDAC2) [µM] | IC50 (HDAC8) [µM] | GI50 (HCT 116 cells) [µM] | global histone H3 acetylation and tubulin acetylation [2] | activity at 10 µM [3] [%] | further results |
| --- | --- | --- | --- | --- | --- | --- | --- | --- | --- |
| O=C(CCCCCCC(=O)Nc1ccccc1)NO [SAHA, reference compound] |  |  |  |  |  |  | dramatically increased |  | spindle collapse [1]: did not produce the same aberrant spindle; cells in G2/M (HeLaM cells): 8.2%; subG1 population (HeLaM cells): 37% |
| Cn1ccnc1C(=O)/C=C/c1ccc(CC(=O)Nc2c(F)c(F)c(F)c(F)c2F)cc1 [IPE-25, (E)-2-(4-(3-(1-methyl-1H-imidazol-2-yl)-3-oxoprop-1-en-1-yl)phenyl)-N-(perfluorophenyl)acetamide] | 16 ± 1 | 8.6 ± 4.9 | 12 ± 1 | 8.9 ± 0.6 | 9 ± 0.5 |  |  | 61.4 |  |
| Nc1ccccc1NC(=O)c1ccc(CNC(=O)OCc2cccnc2)cc1 [MS275, reference compound] |  |  |  |  |  |  | dramatically increased |  |  |
| CC(=O)O[C@H]1C(=O)[C@@]2(C)[C@H]([C@H](OC(=O)c3ccccc3)[C@]3(O)C[C@H](OC(=O)[C@H](O)[C@@H](NC(=O)c4ccccc4)c4ccccc4)C(C)=C1C3(C)C)[C@]1(OC(C)=O)CO[C@@H]1C[C@@H]2O [Taxol, reference compound] |  |  |  |  |  |  |  |  | Vmax of tubulin polymerization [4]: higher Vmax than DMSO |
| Cn1ccnc1C(=O)/C=C/c1ccc(CC(=O)Nc2cc(F)c(F)c(F)c2)cc1 [IPE-24, (E)-2-(4-(3-(1-methyl-1H-imidazol-2-yl)-3-oxoprop-1-en-1-yl)phenyl)-N-(3,4,5-trifluorophenyl)acetamide] | > 200 | > 200 | > 200 | > 200 | 13 ± 1 |  |  | 22.7 | GI50, all leukemia cell lines (NCI 60 cancer cell lines): upper nanomolar; remaining activity at 100 µM (HDAC8): 20 to 60% |
| O=C(Cc1ccc(/C=C/C(=O)c2ncc[nH]2)cc1)Nc1ccc(Br)cc1 [IPE-9, (E)-2-(-4(3-(1H-imidazol-2-yl)-3-oxoprop-1-en-1-yl)phenyl)-N-(4-bromophenyl)acetamide] |  |  |  |  |  |  |  | 17.9 | GI50, all but two of the cell lines each in the leukemia and colon cancer panels (NCI 60 cancer cell lines): sub-micromolar |
| Cn1ccnc1C(=O)/C=C/c1ccc(CC(=O)Nc2cc(C(F)(F)F)cc(C(F)(F)F)c2)cc1 [IPE-26, (E)-N-(3,5-bis(trifluoromethyl)phenyl)-2-(4-(3-(1-methyl-1H-imidazol-2-yl)-3-oxoprop-1-en-1-yl)phenyl)acetamide] | > 200 | > 100 | > 200 | > 100 | 15 ± 1 |  |  | 69 | remaining activity at 100 µM (HDAC8): 20 to 60% |
